Data on seven molecules can be found in ChEMBL document CHEMBL4145609, “Cytotoxic Drimane Sesquiterpenoids Isolated from Perenniporia maackiae” (2018).

Type in all cases: functional
For one assay, the system named is ACHN. Kind of assay: Cytotoxicity against human ACHN cells assessed as inhibition of cell proliferation measured after 72 hrs by sulforhodamine B assay. A digest of the protocol: (§1)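 Cells seeded at 2 × 10^3 cells/well and exposed to a range of concentrations for 72 h, with adriamycin as reference. Fixed in 10% trichloroacetic acid overnight at 4 °C, stained with 0.4% SRB for 1 h, washed with 1% acetic acid, dye solubilized in 10 mM Tris, absorbance read at 690 nm. GI50 taken from dose–response curves corrected for starting cell count; mean of triplicates.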
A general note: In SRB staining, fixed cells bind dye roughly in proportion to their protein.

The next assay concerns HCT-15. In words: Cytotoxicity against human HCT15 cells assessed as inhibition of cell proliferation measured after 72 hrs by sulforhodamine B assay. As to conditions: for GI50: HCT-15, 72 h. A digest of the protocol:
as §1

For a further assay, the system named is MDA-MB-231. Kind of assay: Cytotoxicity against human MDA-MB-231 cells assessed as inhibition of cell proliferation measured after 72 hrs by sulforhodamine B assay. As to conditions: for GI50: MDA-MB-231, 72 h. A digest of the protocol: as §1
Another assay concerns NCI-H23. Kind of assay: Cytotoxicity against human NCI-H23 cells assessed as inhibition of cell proliferation measured after 72 hrs by sulforhodamine B assay. As to conditions: for GI50: NCI-H23, 72 h. A digest of the protocol: as §1
Another assay concerns NUGC-3. In words: Cytotoxicity against human NUGC3 cells assessed as inhibition of cell proliferation measured after 72 hrs by sulforhodamine B assay. Particulars: for GI50: NUGC-3, 72 h. A digest of the protocol: as §1
In a further assay the test system is PC-3. In words: Cytotoxicity against human PC3 cells assessed as inhibition of cell proliferation measured after 72 hrs by sulforhodamine B assay. Particulars: for GI50: PC-3, 72 h. A digest of the protocol: as §1

Counter-ions that a name gives are not always drawn. The source made the active and inactive calls. The calls are words filed in the database; no cut-off is given here.

The term GI50 denotes the concentration that inhibits growth by half. For the molecule `CC1(C)CCC[C@@]2(C)[C@H]1C(=O)C=C1CO[C@@H](O)[C@@]12O`, the GI50 with ACHN was 3600 nM; in the assay with HCT-15, 5400 nM; in the assay on MDA-MB-231, 4000 nM; with NCI-H23, 4300 nM; in the assay on NUGC-3, 2300 nM; in the assay on PC-3 it was 4600 nM.

As to `CO[C@H]1C=C2CO[C@@H](O)[C@]2(O)[C@@]2(C)CCCC(C)(C)[C@H]12`, the 50% growth inhibitory concentration (GI50) in the assay with ACHN was found to be 1200 nM; in the assay with HCT-15, 1600 nM; in the assay with MDA-MB-231, 1500 nM; in the assay on NCI-H23, 1400 nM; in the assay with NUGC-3, 1900 nM; in the assay on PC-3 it was 2000 nM.

With `CC(=O)O[C@@H]1C=C2CO[C@@H](O)[C@]2(O)[C@@]2(C)CC[C@H](O)C(C)(C)[C@H]12`, the result with ACHN, in the assay with HCT-15, with MDA-MB-231, with NCI-H23, in the assay on NUGC-3 and with PC-3 was inactive.

`CC1(C)CCC[C@@]2(C)[C@H]1[C@@H](O)C=C1CO[C@@H](O)[C@@]12O`: the GI50 is 2000 nM in the assay with ACHN; 1800 nM in the assay on HCT-15; 2300 nM with MDA-MB-231; 2100 nM with NCI-H23; 2400 nM with NUGC-3; 6000 nM in the assay with PC-3.

On to `COc1cccc2c1C(=O)c1c(O)c3c(c(O)c1C2=O)C[C@@](O)(C(=O)CO)C[C@@H]3O[C@H]1C[C@H](N)[C@H](O)[C@H](C)O1` [DOXORUBICIN HYDROCHLORIDE], for which the GI50 amounted to 70 nM in the assay on ACHN; 50 nM in the assay on HCT-15; 70 nM with MDA-MB-231; 80 nM in the assay on NCI-H23; 70 nM in the assay on NUGC-3; 90 nM in the assay with PC-3.

As to `C[C@]1(CO)CCC[C@@]2(C)[C@H]1[C@H](O)C=C1CO[C@@H](O)[C@@]12O`, the outcome with ACHN, with HCT-15, in the assay with MDA-MB-231, with NCI-H23, with NUGC-3 and in the assay with PC-3 was inactive.

For the molecule `CO[C@@H]1C=C2CO[C@@H](O)[C@]2(O)[C@@]2(C)CCCC(C)(C)[C@H]12`, the outcome in the assay on ACHN, in the assay on HCT-15, in the assay on MDA-MB-231, in the assay with NCI-H23, with NUGC-3 and in the assay on PC-3 was inactive.
